From ChEMBL document CHEMBL1139819, “Cyanopyridyl containing 1,4-dihydroindeno[1,2-c]pyrazoles as potent checkpoint kinase 1 inhibitors: improving oral biovailability” (Bioorg Med Chem Lett, 2007)

Legend:
[1] = system: HeLa; assay: Antiproliferative activity against HeLa cells assessed as […] by MTS assay; format: functional, cell-based; details: Homo sapiens
Procedure, shortened: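 MTS proliferation assay in HeLa cells. […] For the combination, the regression baseline was set to the inhibition given by 150 nM doxorubicin alone. The combo/single EC50 ratio indexes potentiation.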

[2] = Antiproliferative activity against H1299 cells assessed as reduction in G2/M cell population by FACS assay; format: functional, cell-based; details: Homo sapiens, NCI-H1299
Procedure, shortened: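 Cell cycle analysis by FACS in H1299 cells. EC50 is the inhibitor concentration that halves the G2/M population induced by 500 nM doxorubicin (combo). It was also measured without doxorubicin (single).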

[3] = target: T1, Serine/threonine-protein kinase Chk1 (Homo sapiens, UniProt O14757); assay: Inhibition of recombinant CHK1
T1 sequence (O14757 whole entry): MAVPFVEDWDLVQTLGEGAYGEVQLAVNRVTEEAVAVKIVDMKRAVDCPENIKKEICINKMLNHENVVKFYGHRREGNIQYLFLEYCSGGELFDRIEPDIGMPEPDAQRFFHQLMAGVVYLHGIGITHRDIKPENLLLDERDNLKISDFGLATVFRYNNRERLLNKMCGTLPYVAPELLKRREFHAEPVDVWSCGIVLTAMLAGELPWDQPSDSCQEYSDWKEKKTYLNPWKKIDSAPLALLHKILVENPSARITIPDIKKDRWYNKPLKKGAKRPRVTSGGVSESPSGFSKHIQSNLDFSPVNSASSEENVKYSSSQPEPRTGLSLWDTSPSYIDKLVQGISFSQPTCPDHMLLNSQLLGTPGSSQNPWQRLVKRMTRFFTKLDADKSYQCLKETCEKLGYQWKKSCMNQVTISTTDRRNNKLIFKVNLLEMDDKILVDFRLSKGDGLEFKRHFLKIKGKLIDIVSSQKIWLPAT
Procedure, shortened: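 Substrate is 5 µM human biotinylated Cdc25c peptide. Buffer is 25 mM Hepes pH 7.4, 10 mM MgCl2, Triton X-100, 0.5 mM DTT. ATP at 5 µM plus 33P-ATP, with 2% DMSO. Run 30 min at room temperature, stopped with NaCl/EDTA, then 33P incorporation captured on a Flash Plate.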

[4] = Dissociation constant, pKa of the compound; format: physicochemical
[5] = AUC in mouse at 10 mg/kg, po; format: ADME, organism-based; design: dose 10 mg/kg, route oral; details: plasma
Procedure, shortened: (§1)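 Oral dosing in mice at 10 mg/kg. Plasma exposure read as AUC and Cmax.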

[6] = AUC in mouse at 10 mg/kg, ip; format: ADME, organism-based; design: dose 10 mg/kg, route intraperitoneal; details: plasma
Procedure, shortened: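 Mice dosed intraperitoneally at 10 mg/kg. Vehicle is 2.5% EtOH, 5% Tween 80, 25% PEG400 in PBS, or for some entries 10% NMP, 20% Solutol, 70% PBS. Plasma exposure is given as AUC.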

[7] = Volume of distribution in mouse at 3.0 mg/kg, iv; format: ADME, organism-based; design: dose 3 mg/kg, route intravenous; details: in vivo
[8] = Half life in mouse at 3.0 mg/kg, iv; format: ADME, organism-based; design: dose 3 mg/kg, route intravenous; details: in vivo
[9] = system: Mus musculus; assay: AUC in mouse at 3.0 mg/kg, iv; format: ADME, organism-based, Plasma; design: dose 3 mg/kg, route intravenous; details: in vivo
[10] = Cmax in mouse at 10 mg/kg, po; format: ADME, organism-based; design: dose 10 mg/kg, route oral; details: in vivo; procedure, shortened: as §1
[11] = Oral bioavailability in mouse at 10 mg/kg; format: ADME, organism-based; details: in vivo
[12] = AUC in Nu/Nu mouse at 10 mg/kg/day, po in NMP; format: ADME, organism-based; design: route oral; details: plasma
Procedure, shortened: (§2)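 Oral dosing in Nu/Nu mice at 10, 25 or 50 mkd in one of two vehicles, NMP or Phosal.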

[13] = AUC in Nu/Nu mouse at 25 mg/kg/day, po in NMP; format: ADME, organism-based; design: route oral; details: plasma; procedure, shortened: as §2
[14] = AUC in Nu/Nu mouse at 50 mg/kg/day, po in NMP; format: ADME, organism-based; design: route oral; details: plasma; procedure, shortened: as §2
[15] = AUC in Nu/Nu mouse at 10 mg/kg/day, po in phosal; format: ADME, organism-based; design: route oral; details: plasma; procedure, shortened: as §2
[16] = AUC in Nu/Nu mouse at 25 mg/kg/day, po in phosal; format: ADME, organism-based; design: route oral; details: plasma; procedure, shortened: as §2
[17] = AUC in Nu/Nu mouse at 50 mg/kg/day, po in phosal; format: ADME, organism-based; design: route oral; details: plasma; procedure, shortened: as §2

| Structure (SMILES) | EC50 [1] | IC50 [3] | pKa [4] | AUC [6] | further results |
| --- | --- | --- | --- | --- | --- |
| COc1cc2c(cc1OC)-c1n[nH]c(-c3ccc(-c4ccc(O)cc4)cc3)c1C2 | > 59000 nM | – | – | – | EC50 [2]: > 10000 nM |
| COc1cc2c(cc1OCCN1CCOCC1)Cc1c(-c3ccc(C#N)nc3)n[nH]c1-2 | – | 3.8 nM | – | – | – |
| N#Cc1ccc(-c2n[nH]c3c2Cc2ccc(OCCCN4CCCOCC4)cc2-3)cn1 | 5400 nM | 0.92 nM | 9.1 | – | AUC [5]: 31 ng·h/mL |
| N#Cc1ccc(-c2n[nH]c3c2Cc2ccc(OCCCN4CCCCC4)cc2-3)cn1 | 4000 nM | 2.6 nM | 9.1 | – | – |
| COc1cc2c(cc1OCCO)Cc1c(-c3ccc(C#N)nc3)n[nH]c1-2 | – | 3.1 nM | – | 300 ng·h/mL | – |
| COc1cc2c(cc1OCCN1CCOCC1)-c1[nH]nc(-c3ccc(C#N)nc3)c1C2 | – | 3 nM | – | 930 ng·h/mL | – |
| N#Cc1ccc(-c2n[nH]c3c2Cc2ccc(OCCCC4CCNCC4)cc2-3)cn1 | 2700 nM | 1 nM | 11 | – | – |
| N#Cc1ccc(-c2n[nH]c3c2Cc2ccc(OCCCN4CCOCC4)cc2-3)cn1 | > 59000 nM | 3.2 nM | – | 2600 ng·h/mL | AUC [5]: 3000 ng·h/mL; Vd [7]: 7.6 L/kg; half-life [8]: 1.4 h; AUC [9]: 2000 ng·h/mL; Cmax [10]: 660 nM; bioavailability [11]: 44% |
| COc1cc2c(cc1OCCc1scnc1C)-c1[nH]nc(-c3ccc(C#N)nc3)c1C2 | – | 1.1 nM | – | – | – |
| N#Cc1ccc(-c2n[nH]c3c2Cc2ccc(OCCCc4cccs4)cc2-3)cn1 | > 59000 nM | 52 nM | 1.6 | – | – |
| Cc1ncsc1CCOc1ccc2c(c1)-c1[nH]nc(-c3ccc(C#N)nc3)c1C2 | 7600 nM | 6.4 nM | 3.3 | – | – |
| N#Cc1ccc(-c2n[nH]c3c2Cc2ccc(OCCCCCN4CCOCC4)cc2-3)cn1 | 8100 nM | 1.4 nM | – | – | – |
| N#Cc1ccc(-c2n[nH]c3c2Cc2ccc(NCCN4CCOCC4)cc2-3)cn1 | > 59000 nM | 7 nM | – | – | – |
| N#Cc1ccc(-c2n[nH]c3c2Cc2ccc(NC(=O)CCN4CCOCC4)cc2-3)cn1 | 33000 nM | 16 nM | – | – | – |
| N#Cc1ccc(-c2n[nH]c3c2Cc2ccc(OCCN4CCOCC4)cc2-3)cn1 | > 59000 nM | – | 5.7 | 5700 ng·h/mL | – |
| CC(=O)N1CCN(CCCCOc2ccc3c(c2)-c2[nH]nc(-c4ccc(C#N)nc4)c2C3)CC1 | 33000 nM | 1.5 nM | 6.9 | 2200 ng·h/mL | – |
| N#Cc1ccc(-c2n[nH]c3c2Cc2ccc(CCCCN4CCOCC4)cc2-3)cn1 | 9700 nM | 1.2 nM | – | – | – |
| N#Cc1ccc(-c2n[nH]c3c2Cc2cc(OCCCN4CCOCC4)ccc2-3)cn1 | > 59000 nM | 6.4 nM | – | – | – |
| N#Cc1ccc(-c2n[nH]c3c2Cc2ccc(OCCCn4ccnc4)cc2-3)cn1 | > 59000 nM | 1.1 nM | 7.2 | – | – |
| COc1cc2c(cc1OC)-c1[nH]nc(-c3ccc(C#N)nc3)c1C2 | > 59000 nM | – | – | – | EC50 [2]: > 10000 nM |
| CN1CCN(CCCOc2ccc3c(c2)-c2[nH]nc(-c4ccc(C#N)nc4)c2C3)CC1 | 6200 nM | 1.5 nM | 9.1 | – | – |
| N#Cc1ccc(-c2n[nH]c3c2Cc2ccc(OCCCCN4CCOCC4)cc2-3)cn1 | 21000 nM | 0.75 nM | – | 10400 ng·h/mL | AUC [5]: > 3300 ng·h/mL; Vd [7]: 6.9 L/kg; half-life [8]: 1.4 h; AUC [9]: 2100 ng·h/mL; Cmax [10]: 770 nM; bioavailability [11]: > 50%; AUC [12]: 6000 ng·h/mL; AUC [13]: 12000 ng·h/mL; AUC [14]: 25000 ng·h/mL; AUC [15]: 5000 ng·h/mL; AUC [16]: 15000 ng·h/mL; AUC [17]: 32000 ng·h/mL |
| N#Cc1ccc(-c2n[nH]c3c2Cc2cc(OCCN4CCOCC4)ccc2-3)cn1 | > 59000 nM | 6.5 nM | – | – | – |
| COc1cc2c(cc1OCc1ccccn1)Cc1c(-c3ccc(C#N)nc3)n[nH]c1-2 | – | 3.7 nM | – | 470 ng·h/mL | – |
| COc1cc2c(cc1OCCc1scnc1C)Cc1c(-c3ccc(C#N)nc3)n[nH]c1-2 | – | 2.5 nM | – | – | – |
| COc1cc2c(cc1OCCO)-c1[nH]nc(-c3ccc(C#N)nc3)c1C2 | – | 2.6 nM | – | – | – |
| N#Cc1ccc(-c2n[nH]c3c2Cc2ccc(OCCOCCN4CCOCC4)cc2-3)cn1 | 29000 nM | 1.8 nM | 6.1 | 1700 ng·h/mL | – |
| C[C@@H]1CN(CCCOc2ccc3c(c2)-c2[nH]nc(-c4ccc(C#N)nc4)c2C3)C[C@H](C)O1 | > 52000 nM | 1 nM | 6.1 | 3000 ng·h/mL | – |
